Compound activity as filed in PubChem.
The list is not random: actives were taken first. Their share in the collection is about 1.9%.
APJ ag: APJ receptor agonism; P35414; CHO-K1 APJ PathHunter beta-arrestin, luminescence; 0% DMSO wells, 100% apelin; activation, % at 20 µM; hit rate 0.11% among 330,000; AID 2520;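 active means activation more than six SD over the plate average, tested at 20 µM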;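 further: 0% = DMSO alone and 100% = apelin-13 at 10 nM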
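Assay system: engineered CHO-K1 APJ arrestin reporter cells; Amount: 1000 CHO-K1 reporter cells seeded per well; Dosing: one dose, 20 µM compound, 1% DMSO; Times: compound stimulation 90 min at 25 °C, detection 60 min; Measured by: luminescent beta-gal fragment complementation, chemiluminescent substrate; Read-out: APJ–arrestin association signal; Controls: DMSO vs Apelin-13 10 nM.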
APJ antag: APJ receptor antagonism; P35414; CHO-K1 APJ beta-arrestin complementation, luminescence; inhibition, % at 20 µM; hit rate 0.32% among 330,000; AID 2521;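 active means inhibition above about 40% at 20 µM, limit read from the data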;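 further: cells challenged with 10 nM apelin-13 agonist together with compound; plate controls were apelin-13 plus DMSO wells for no effect and DMSO wells lacking apelin-13 for full effect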
EBI2 antag: blocks human EBI2 receptor beta-arrestin signaling; AID 651636; inhibition, % at 5 µM; EBI2 beta-arrestin recruitment, luminescence, 7a,25-OHC stimulated; hit rate 0.81% among 360,000; in the data active means inhibition above about 38%;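 further: enzyme fragment complementation signal reports receptor beta-arrestin coupling in cells; 0% = agonist plus DMSO wells and 100% = wells without agonist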
TAG inh: triacylglycerol accumulation inhibition. hit rate 0.66% among 230,000. inhibition, % at 12.5 µM. H9c2 cells, Nile Red lipid (TAG) fluorescence; cells loaded with 200 µM oleic acid;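 active means pattern-corrected inhibition of lipid staining of at least 50% with the nuclear-stain viability signal not falling by more than 50%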;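 further: 0% = DMSO wells and 100% = triacsin C control wells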
CXCR6 inh: inhibitors of human CXCR6 receptor | O00574 | CHO-K1 PathHunter CXCR6 beta-arrestin, luminescence | inhibition, % at 20 µM | hit rate 0.36% among 360,000; in the data active means inhibition above about 34%, passing the limit was not always enough;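 further: antagonist mode with CXCL16 agonist at 10 nM final; 0% = 10 nM CXCL16 with DMSO and 100% = unstimulated wells without agonist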
Target sequence (O00574 whole entry, looked up): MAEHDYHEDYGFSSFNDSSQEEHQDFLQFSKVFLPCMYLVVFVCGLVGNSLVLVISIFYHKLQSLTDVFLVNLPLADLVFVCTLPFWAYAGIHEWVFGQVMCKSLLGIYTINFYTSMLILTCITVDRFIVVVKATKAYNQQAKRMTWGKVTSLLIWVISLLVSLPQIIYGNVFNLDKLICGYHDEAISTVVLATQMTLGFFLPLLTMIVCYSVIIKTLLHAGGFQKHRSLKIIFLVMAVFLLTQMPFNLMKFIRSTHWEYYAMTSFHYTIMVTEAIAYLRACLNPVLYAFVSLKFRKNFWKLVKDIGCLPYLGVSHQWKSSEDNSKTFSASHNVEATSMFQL
CCR6 antag: CCR6 (human) receptor antagonism; P51684; inhibition, % at 20 µM; hit rate 0.49% among 340,000; CHO-K1 CCR6 PathHunter beta-arrestin, luminescence, CCL20-stimulated;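 active means compounds whose inhibition of the agonist-driven luminescence signal at 20 µM reaches about 50%, limit read from the data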;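 further: cells stimulated with CCL20 at 14 nM final; plate controls were DMSO with CCL20 for no effect and DMSO without agonist for full effect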
TAG conf: confirmation of triacylglycerol accumulation inhibitors. shares compounds with TAG inh. H9c2 lipid accumulation, Nile Red fluorescence; cells loaded with 200 µM oleic acid. inhibition, % at 12.5 µM. hit rate 71% among 990;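 active means mean inhibition across replicates of 40% or more; inactive means mean inhibition below 40%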;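 further: plate controls were DMSO only wells for no effect and Triacsin C treated wells for full effect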
An asterisk follows results filed as active; . = no result given.

SMILES	APJ ag	APJ antag	EBI2 antag	TAG inh	CXCR6 inh	CCR6 antag	TAG conf
CC(=NNC(=S)N1CCN(C2CCCCCC2)CC1)c1ccccn1	.	.	-5	77	15	46	.
Cc1cccc(N2CN(S(=O)(=O)c3cccc([N+](=O)[O-])c3)c3nc4ccccc4nc32)c1	6	5	-19	54*	-7	0	37
Cc1ccc2c(c1)-c1c(cnn1CC(=O)Nc1ccccc1N1CCN(C)CC1)CO2	-1	13	-10	53*	2	8	51*
COc1ccc(-c2[nH]ncc2CN2CCN(C(=O)c3ccco3)CC2)cc1F	-2	7	2	-1	-3	9	.
COc1ccc(C(=O)N2CCN(C(=O)c3cc(OC)c(OC)c(OC)c3)CC2)cc1	-4	-1	1	9	-11	-4	.
COc1ccc(Cc2n[nH]c(=S)o2)cc1	-2	6	-4	56*	10	7	3
COc1cc(Br)c(/C=C/c2ccc3cccc(O)c3n2)cc1OC	-4	3	9	.	24	48	.
Nc1cc(Cl)ccc1C(=O)OCC(=O)N1CCOCC1	-4	7	3	9	-3	4	.
CN(C)c1ccc(NC(=O)Nc2nc(C(N)C3CCCCC3)cs2)cc1 (centres undefined)	.	.	-14	74*	-1	.	56*
CCCCCCCCn1ccc(=N)cc1	7	36	-2	-18	1	-10	.
O=C(c1ccc(F)cc1F)N1CCCN(c2nc(-c3ccccc3)ns2)CC1	-1	-6	-11	75*	-5	3	2
Cc1ccc(N2C(=O)C3CC(c4ccccc4)=C4C5C=CC(C6C(=O)N(c7ccc(C)cc7C)C(=O)C56)C4C3C2=O)c(C)c1 (centres undefined)	-2	6	-8	51*	4	3	53*
COc1cccc(CNC(=O)COC(=O)c2c(NC(C)=O)sc(C)c2C)c1	-2	13	5	-22	1	-1	.
O=C(NNC(=O)c1cccs1)c1cccnc1	1	10	-12	.	0	3	.
CCN1CCN(c2ccc(S(=O)(=O)N3CCCCC3)cc2NC(=O)c2cc3ccccc3o2)CC1	-4	4	7	24	15	20	.
COc1cc(CNC2CCCCCCC2)cc(Br)c1OCC#N	0	11	6	.	2	1	.
CCn1c(O)c(N=Nc2ccc3ccccc3n2)c2ccccc21	-2	13	29	17	4	13	.
CC(=Cc1ccccc1)C(=O)c1ccccc1	.	.	-8	-2	-4	.	.
COc1ccc(-c2cnc3c(NC=O)cc(-c4cccc(NS(C)(=O)=O)c4)cn23)cc1OC	.	.	-4	65*	4	.	58*
CC1CCN(CCC(=O)NN)CC1	-1	11	4	12	-2	-4	.
Cc1cc(OCC(=O)N2CCc3ccccc3C2)c(C)cc1Br	1	-26	11	-7	11	15	.
Cc1nc2c(OCc3ccc(C(F)(F)F)cc3)cccn2c1N(C)Cc1cccs1	.	.	31	-7	10	.	.
O=C1NCCN(CC2CCN(CCc3ccccc3)CC2)C1=O	.	.	-2	6	-4	.	.
CCC1C(=O)C[C@H]2CCN3C(=O)CCCC1C23 (some centres undefined)	.	.	-4	15	2	13	.
Cc1cc(Br)ccc1NC(=O)CN(C)C(=O)C1CCN(C(=O)c2ccc(Cl)cc2)CC1	.	.	43	7	-7	-6	.
SMILES	APJ ag	APJ antag	EBI2 antag	TAG inh	CXCR6 inh	CCR6 antag	TAG conf
COCCNc1nc(NCc2ccc(NC(C)=O)cc2)c2sc(-c3ccccc3)cc2n1	.	.	6	53*	-4	.	123*
CSc1ccccc1NC(=O)CN(C)C(=O)c1ccc(NC(=O)c2cccs2)cc1	-2	1	-17	2	-11	8	.
CC/C(=N/N=C(/CC)c1ccc(O)cc1)c1ccc(O)cc1	-3	-4	25	-2	-5	1	.
Cn1cnc([N+](=O)[O-])c1S(=O)(=O)Nc1ccccc1	.	.	2	-10	11	4	.
CC(C)c1ccc(NC(=O)Nc2nc(C(N)C3CCCCC3)cs2)cc1 (centres undefined)	.	.	2	130*	-9	.	133*
COC(=O)C1CCN(C2CN(Cc3ccc(C)cc3)S(=O)(=O)C2)CC1 (centres undefined)	.	.	4	.	7	.	.
COc1cccc(/C=C/C(=C2/C(=O)N(c3ccccc3)N=C2C)c2ccc(C)cc2)c1OC	-1	10	17	112*	5	11	129*
CC(=O)Nc1nc(-c2ccc([N+](=O)[O-])cc2)cs1	-4	-3	-3	17	1	0	.
Cc1ccc(NC(=O)N2CCCC2C(=O)Nc2ccc(-n3cnnn3)c(C)c2)cc1 (centres undefined)	-6	12	-6	-12	0	10	.
Cc1ccc(NC(=O)c2nc[nH]c2C(=O)NCCCCCCNC(=O)c2[nH]cnc2C(=O)Nc2ccc(C)cc2)cc1	-3	6	-29	109*	-14	-12	95*
CCCC(=O)Nc1nc2ccc(NC(=O)c3ccccc3F)cc2s1	0	-3	-20	52*	10	8	82*
COc1cc(OC)nc(Nc2nc(C(N)Cc3ccc(Cl)cc3)cs2)n1 (centres undefined)	.	.	-12	58*	-15	.	46*
CCOC(=O)/C(=N\Nc1ccc(Cl)cc1)c1csc(Nc2ccccc2)n1	1	5	10	75*	4	5	69*
CCOC(=O)c1ccc(S(=O)(=O)NNC(=O)Cc2csc(C)n2)cc1	-2	-9	-5	-2	-2	9	.
COc1cccc(-c2cc(=O)c3cc(NC(C)=O)ccc3[nH]2)c1	1	13	-5	63*	13	2	34
COc1ccc(Oc2nc(-c3ccccn3)nc3ccccc23)cc1	-5	32	7	62*	3	35	53*
c1ccc(Oc2nc(-c3ccccn3)nc3ccccc23)cc1	-1	2	-17	72*	11	46	51*
COc1ccc(C(=O)Nc2ccc(C(=O)Nc3cccc(C)c3)cc2)cc1	-7	14	8	56*	-3	4	38
CC(=O)Nc1ccc(C(=O)Nc2cccc(S(=O)(=O)N(C)c3ccccc3)c2)cc1	-2	5	1	-9	-16	-3	.
Cc1cccc2c(N=Nc3ccc(S(=O)(=O)Nc4ccc(Cl)cc4)cc3[N+](=O)[O-])c(O)[nH]c12	-3	-5	3	54*	13	39	51*
O=[N+]([O-])c1ccc(Nc2nc(N3CCOCC3)nc(N3CCOCC3)n2)cc1	3	3	-12	53*	-1	-10	61*
